pEC50, pIC50, pKi: −log10 of the molar value. Calls of active or inactive are those of the source. No cut-off for these calls is given here.
system: Dengue virus; experiment: Mixed type inhibition of Dengue virus NS2B-NS3 protease expressed in Escherichia coli BL 21 (DE3) using Abz-Nle-Lys-Arg-Arg-Ser-3-(NO2)Tyr as substrate by Cornish-Bowden plot analysis; settings: not given
How it was run: (§1)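 DEN2 NS2B–NS3 FRET assay run at inhibitor 0–6 μM (prior-series compounds 5–50 μM) and substrate 50, 100, 150 and 200 μM, in triplicate, with inner-filter correction. Ki from Dixon plots (1/v vs [I]) and Ki′ from Cornish-Bowden plots (S/v vs [I]). Inhibition mode assigned from these plots.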

Compound	inhibition
CCCC[C@H](NC(=O)[C@H](CCCCN)NC(=O)[C@H](CCCNC(=N)N)NC(=O)c1ccc(/C=C2\SC(=S)N(C3CCCCC3)C2=O)cc1)C(N)=O	Active
CCCC[C@H](NC(=O)[C@H](CCCCN)NC(=O)[C@H](CCCNC(=N)N)NC(=O)c1ccc(/C=C2\SC(=S)N(CCc3ccccc3)C2=O)cc1)C(N)=O	Active

system: not listed separately; experiment: Permeability of the compound by PAMPA; type: ADME; settings: read-out: permeability
How it was run: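 PAMPA with precoated trilayer lipid/oil/lipid membranes, donor wells holding 200 μM compound in PBS pH 7.4 (2% DMSO final), in triplicate. Incubated 5 h at room temperature. Donor and acceptor concentrations determined by UV plate reader or HPLC-UV against calibration curves. Pe and mass retention R calculated.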

Compound	Papp [×10⁻⁶ cm/s]
CCCCC(C(=O)OC)N1C(=O)/C(=C/c2ccc(C(=O)N[C@@H](CCCNC(=N)N)C(=O)N[C@@H](CCCCN)C(=O)N[C@@H](CCCC)C(N)=O)cc2)SC1=S (stereo partly specified)	0.87
CCCC[C@H](NC(=O)[C@H](CCCCN)NC(=O)[C@H](CCCNC(=N)N)NC(=O)c1ccc(/C=C2\SC(=S)N(C3CCCCC3)C2=O)cc1)C(N)=O	1.82

system: not listed separately; experiment: Solubility of the compound in PBS buffer; type: physicochemical; settings: not given

Compound	solubility
CCCC[C@H](NC(=O)[C@H](CCCCN)NC(=O)[C@H](CCCNC(=N)N)NC(=O)c1ccc(/C=C2\SC(=S)N(CCc3ccccc3)C2=O)cc1)C(N)=O	Insoluble

system: Dengue virus; experiment: Inhibition of Dengue virus NS2B-NS3 protease expressed in Escherichia coli BL 21 (DE3) using Abz-Nle-Lys-Arg-Arg-Ser-3-(NO2)Tyr as substrate at 50 uM after 15 mins; settings: not given

Compound	inhibition [%]
CCCCC(C(=O)OC)N1C(=O)/C(=C/c2ccc(C(=O)N[C@@H](CCCNC(=N)N)C(=O)N[C@@H](CCCCN)C(=O)N[C@@H](CCCC)C(N)=O)cc2)SC1=S (stereo partly specified)	101
CCCC[C@H](NC(=O)[C@H](CCCCN)NC(=O)[C@H](CCCNC(=N)N)NC(=O)c1ccc(/C=C2\SC(=S)N(C3CCCCC3)C2=O)cc1)C(N)=O	99.2
CCCC[C@H](NC(=O)[C@H](CCCCN)NC(=O)[C@H](CCCNC(=N)N)NC(=O)c1ccc(/C=C2\SC(=S)N(CCc3ccccc3)C2=O)cc1)C(N)=O	99.6

system: Huh-7; experiment: Cytotoxicity against human HuH7 cells at <50 uM after 48 hrs by firefly reporter assay; type: cell-based; settings: huh-7, 48 h
How it was run: (§2)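 Uninfected Huh-7 cells stably expressing firefly luciferase, seeded 5000/well and incubated overnight at 37 °C. Compound added at 1.56–50 μM, plus 100, 200 and 400 μM, then incubated as for infected cells (further 48 h after the 4 h point). Firefly luminescence read with 70 μM luciferin and 2 mM ATP. Mean of three wells as percent of DMSO control.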

Compound	Activity
CCCC[C@H](NC(=O)[C@H](CCCCN)NC(=O)[C@H](CCCNC(=N)N)NC(=O)c1ccc(/C=C2\SC(=S)N(C3CCCCC3)C2=O)cc1)C(N)=O	Non-toxic
CCCC[C@H](NC(=O)[C@H](CCCCN)NC(=O)[C@H](CCCNC(=N)N)NC(=O)c1ccc(/C=C2\SC(=S)N(CCc3ccccc3)C2=O)cc1)C(N)=O	Non-toxic

system: not listed separately; experiment: Inhibition of Dengue virus NS2B-NS3 protease expressed in Escherichia coli BL 21 (DE3) using Abz-Nle-Lys-Arg-Arg-Ser-3-(NO2)Tyr as substrate assessed as enzyme-inhibitor complex by Cornish-Bowden plot analysis; settings: in the assay text read “Dixon plot” for “Cornish-Bowden plot”; how it was run: as §1

Compound	pKi
CCCCC(C(=O)OC)N1C(=O)/C(=C/c2ccc(C(=O)N[C@@H](CCCNC(=N)N)C(=O)N[C@@H](CCCCN)C(=O)N[C@@H](CCCC)C(N)=O)cc2)SC1=S (stereo partly specified)	< 5.00
CCCC[C@H](NC(=O)[C@H](CCCCN)NC(=O)[C@H](CCCNC(=N)N)NC(=O)c1ccc(/C=C2\SC(=S)N(C3CCCCC3)C2=O)cc1)C(N)=O	5.03
CCCC[C@H](NC(=O)[C@H](CCCCN)NC(=O)[C@H](CCCNC(=N)N)NC(=O)c1ccc(/C=C2\SC(=S)N(CCc3ccccc3)C2=O)cc1)C(N)=O	4.87

system: not listed separately; experiment: Inhibition of Dengue virus NS2B-NS3 protease expressed in Escherichia coli BL 21 (DE3) using Abz-Nle-Lys-Arg-Arg-Ser-3-(NO2)Tyr as substrate assessed as enzyme-substrate-inhibitor complex by Cornish-Bowden plot analysis; settings: not given; how it was run: as §1

Compound	pKi
CCCCC(C(=O)OC)N1C(=O)/C(=C/c2ccc(C(=O)N[C@@H](CCCNC(=N)N)C(=O)N[C@@H](CCCCN)C(=O)N[C@@H](CCCC)C(N)=O)cc2)SC1=S (stereo partly specified)	5.28
CCCC[C@H](NC(=O)[C@H](CCCCN)NC(=O)[C@H](CCCNC(=N)N)NC(=O)c1ccc(/C=C2\SC(=S)N(C3CCCCC3)C2=O)cc1)C(N)=O	5.36
CCCC[C@H](NC(=O)[C@H](CCCCN)NC(=O)[C@H](CCCNC(=N)N)NC(=O)c1ccc(/C=C2\SC(=S)N(CCc3ccccc3)C2=O)cc1)C(N)=O	5.29

system: West Nile virus; experiment: Inhibition of West Nile virus NS2B-NS3 protease expressed in Escherichia coli BL 21 (DE3) using Abz-Gly-Leu-Lys-Arg-Gly-Gly-3-(NO2)Tyr as substrate at 50 uM after 15 mins; settings: not given

Compound	inhibition [%]
CCCCC(C(=O)OC)N1C(=O)/C(=C/c2ccc(C(=O)N[C@@H](CCCNC(=N)N)C(=O)N[C@@H](CCCCN)C(=O)N[C@@H](CCCC)C(N)=O)cc2)SC1=S (stereo partly specified)	94.2
CCCC[C@H](NC(=O)[C@H](CCCCN)NC(=O)[C@H](CCCNC(=N)N)NC(=O)c1ccc(/C=C2\SC(=S)N(C3CCCCC3)C2=O)cc1)C(N)=O	96.9
CCCC[C@H](NC(=O)[C@H](CCCCN)NC(=O)[C@H](CCCNC(=N)N)NC(=O)c1ccc(/C=C2\SC(=S)N(CCc3ccccc3)C2=O)cc1)C(N)=O	98.3

system: dengue virus type 2; experiment: Antiviral activity against Dengue virus 2 infected in human Huh-7 cells assessed as inhibition of viral replication after 48 hrs by luciferase reporter gene assay; type: functional, organism-based; settings: Huh-7, 48 h
How it was run: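 Huh-7 cells seeded 5000/well, incubated overnight at 37 °C, then given compound (1.56–50 μM final, 2-fold series in DMEM with 10% FCS). Dengue 2 renilla luciferase reporter virus (MOI 10) added 4 h later. After 48 h at 37 °C, cells lysed and renilla luminescence read with coelenterazine. At least four wells per concentration, expressed relative to DMSO control. EC50 by nonlinear regression.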

Compound	pEC50
CCCCC(C(=O)OC)N1C(=O)/C(=C/c2ccc(C(=O)N[C@@H](CCCNC(=N)N)C(=O)N[C@@H](CCCCN)C(=O)N[C@@H](CCCC)C(N)=O)cc2)SC1=S (stereo partly specified)	4.31
CCCC[C@H](NC(=O)[C@H](CCCCN)NC(=O)[C@H](CCCNC(=N)N)NC(=O)c1ccc(/C=C2\SC(=S)N(C3CCCCC3)C2=O)cc1)C(N)=O	4.78
CCCC[C@H](NC(=O)[C@H](CCCCN)NC(=O)[C@H](CCCNC(=N)N)NC(=O)c1ccc(/C=C2\SC(=S)N(CCc3ccccc3)C2=O)cc1)C(N)=O	4.59

system: Huh-7; experiment: Cytotoxicity against human HuH7 cells at >100 uM after 48 hrs by firefly reporter assay; type: cell-based; settings: huh-7, 48 h; how it was run: as §2

Compound	Activity
CCCC[C@H](NC(=O)[C@H](CCCCN)NC(=O)[C@H](CCCNC(=N)N)NC(=O)c1ccc(/C=C2\SC(=S)N(C3CCCCC3)C2=O)cc1)C(N)=O	Toxic

system: Dengue virus; experiment: Uncompetitive inhibition of Dengue virus NS2B-NS3 protease expressed in Escherichia coli BL 21 (DE3) using Abz-Nle-Lys-Arg-Arg-Ser-3-(NO2)Tyr as substrate by Cornish-Bowden plot analysis; settings: not given; how it was run: as §1

Compound	inhibition
CCCCC(C(=O)OC)N1C(=O)/C(=C/c2ccc(C(=O)N[C@@H](CCCNC(=N)N)C(=O)N[C@@H](CCCCN)C(=O)N[C@@H](CCCC)C(N)=O)cc2)SC1=S (stereo partly specified)	Active

system: not listed separately; experiment: Inhibition of Dengue virus NS2B-NS3 protease expressed in Escherichia coli BL 21 (DE3) using Abz-Nle-Lys-Arg-Arg-Ser-3-(NO2)Tyr as substrate after 15 mins; settings: not given

Compound	pIC50
CCCCC(C(=O)OC)N1C(=O)/C(=C/c2ccc(C(=O)N[C@@H](CCCNC(=N)N)C(=O)N[C@@H](CCCCN)C(=O)N[C@@H](CCCC)C(N)=O)cc2)SC1=S (stereo partly specified)	4.94
CCCC[C@H](NC(=O)[C@H](CCCCN)NC(=O)[C@H](CCCNC(=N)N)NC(=O)c1ccc(/C=C2\SC(=S)N(C3CCCCC3)C2=O)cc1)C(N)=O	5.21
CCCC[C@H](NC(=O)[C@H](CCCCN)NC(=O)[C@H](CCCNC(=N)N)NC(=O)c1ccc(/C=C2\SC(=S)N(CCc3ccccc3)C2=O)cc1)C(N)=O	5.11

molecular target: Prothrombin (Homo sapiens) (UniProt P00734); experiment: Inhibition of thrombin (unknown origin) using Boc-Val-Pro-Arg-AMC as substrate at 25 uM after 10 mins by continuous fluorimetric assay; settings: not given
How it was run: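 Thrombin (10 nM) preincubated 15 min with inhibitor (25 μM final) in 50 mM Tris-HCl pH 7.5, 150 mM NaCl, 0.05% Tween 20. Boc-Val-Pro-Arg-AMC then added to 50 μM (Km 16 μM). Fluorescence (ex 355 nm, em 460 nm) followed for 10 min as slope. Triplicate; percent inhibition versus no-inhibitor control.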

Compound	inhibition [%]
CCCCC(C(=O)OC)N1C(=O)/C(=C/c2ccc(C(=O)N[C@@H](CCCNC(=N)N)C(=O)N[C@@H](CCCCN)C(=O)N[C@@H](CCCC)C(N)=O)cc2)SC1=S (stereo partly specified)	9
CCCC[C@H](NC(=O)[C@H](CCCCN)NC(=O)[C@H](CCCNC(=N)N)NC(=O)c1ccc(/C=C2\SC(=S)N(C3CCCCC3)C2=O)cc1)C(N)=O	14.2
CCCC[C@H](NC(=O)[C@H](CCCCN)NC(=O)[C@H](CCCNC(=N)N)NC(=O)c1ccc(/C=C2\SC(=S)N(CCc3ccccc3)C2=O)cc1)C(N)=O	6.2

system: dengue virus type 2; experiment: Antiviral activity against Dengue virus 2 infected in human Huh-7 cells assessed as inhibition of virus-induced plaque formation at 50 uM after 48; type: functional, organism-based; settings: not given
How it was run: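 Huh-7 cells seeded in 12-well plates and pretreated with compound (50 μM) for 4 h. Infected for 1 h with dengue reporter virus (MOI 5) in the presence of compound, then medium replaced with compound-containing DMEM. Supernatant harvested at 48 h and filtered. Titer determined by plaque assay on Vero cells. Mean ± SD of three independent experiments.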

Compound	inhibition
CCCC[C@H](NC(=O)[C@H](CCCCN)NC(=O)[C@H](CCCNC(=N)N)NC(=O)c1ccc(/C=C2\SC(=S)N(C3CCCCC3)C2=O)cc1)C(N)=O	Active

Reference: ChEMBL document CHEMBL2440094, “Thiazolidinone-peptide hybrids as dengue virus protease inhibitors with antiviral activity in cell culture” (J Med Chem, 2013)
